Data set [1] can be described thus: cells. Particulars: Mus musculus, 32D, 48 h.
Data set [2] has as its target Proto-oncogene tyrosine-protein kinase Src (Homo sapiens) (UniProt P12931). Briefly: Inhibition of recombinant c-SRC (unknown origin) at 100 uM after 5 mins by scintillation counting analysis in presence of [gamma32P]ATP.
Data set [3] can be described thus: Half life in water at 500 uM by HPLC analysis. It is filed as physicochemical. A digest of the protocol:
(§1)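 Compounds dissolved at 500 μM in methanol, water, or PBS (12.5 μM, pH 7.4). Mean of at least two experiments.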

The nature of data set [4]: Half life in human plasma at 1 mM by HPLC analysis. It is filed as ADME, cell-free. The gist of the method: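 Incubated at 37 °C in pooled human plasma. Loss of substrate and formation of parent drug followed by HPLC. Mean of at least two experiments.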
Data set [5] is described as follows: cells. The settings on record: Mus musculus, 32D, 48 h. The source holds these as a separate data set.
A short description of data set [6]: Half life in phosphate buffer at 500 uM at pH 7.4 by HPLC analysis. The class given is physicochemical. The gist of the method: as §1
The target of data set [7] is Tyrosine-protein kinase ABL1 (Homo sapiens) (UniProt P00519). Briefly: Inhibition of recombinant wild type c-ABL (unknown origin) at 100 uM after 5 mins by scintillation counting analysis in presence of [gamma32P]ATP.
Data set [8] in a line: Half life in methanol at 500 uM by HPLC analysis. The class given is physicochemical. The gist of the method: as §1
Data set [9] has as its target Proto-oncogene tyrosine-protein kinase Src (Mus musculus) (UniProt P05480). Briefly: Inhibition of c-SRC phosphorylation at Y416 in mouse 32D cells expressing BCR/ABL fusion protein p210 at 1 uM by Western blotting analysis. The class given is cell-based. A digest of the protocol:
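32D cells treated with 1 μM compound. Phosphorylated (active) c-Src and c-Abl detected by Western blot with β-actin as loading control. Dasatinib used as reference dual inhibitor.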
In general terms: Immunoblotting shows a protein as a band on a membrane.

Data set [10] in a line: Apparent permeability of the compound assessed as membrane retention after 5 hrs by PAMPA. The class given is ADME. The gist of the method: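 PAMPA passive permeability measured as Papp (10⁻⁶ cm s⁻¹). Membrane retention is the percentage of compound that fails to reach the acceptor compartment. Mean of at least two experiments.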
(The PAMPA barrier holds no transporters, so it reflects passive diffusion.)

Data set [11] is described as follows: Apparent permeability of the compound after 5 hrs by PAMPA. The class given is ADME. Particulars: for Papp at 5 h: PAMPA.
A short description of data set [12]: Thermodynamic solubility of the compound in water at 1 mg after 24 hrs by UV/LC-MS analysis. Particulars: read-out: Therm_solubility. The class given is physicochemical. A digest of the protocol:
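Aqueous solubility: compound concentration measured by UV/LC−MS after filtration through a 0.45 μm nylon filter. Mean of at least two experiments.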

The nature of data set [13]: Metabolic stability in human liver microsomes assessed as compound remaining at 50 uM after 60 mins by UV/LC/MS analysis. It is filed as ADME, Microsome. The settings on record: read-out: Stability. The gist of the method: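 Human pooled liver microsomes, incubated at 37 °C for 1 h to simulate phase I metabolism. Parent drug and metabolites are then quantified by LC–MS. Stability is given as the percentage of unmodified drug remaining.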
For orientation: Microsomes from liver hold many membrane-bound enzymes, among them those of drug oxidation.

This note sets out measurements from ChEMBL document CHEMBL2407017, “Pyrazolo[3,4-d]pyrimidine Prodrugs: Strategic Optimization of the Aqueous Solubility of Dual Src/Abl Inhibitors” (ACS Med Chem Lett, 2013).

In brackets after ≈: the same amount, converted by molar mass. Activity calls are given as the source filed them. The calls are words filed in the database; no cut-off is given here.

As usually defined, the IC50 is the midpoint of a concentration-inhibition curve. Low readings indicate inhibition by little substance, high ones a need for much substance. As a reminder, the half-life is the time in which the quantity being followed falls by half. Low values mean fast loss, high ones slow loss. In general, Papp refers to a coefficient for how fast a substance crosses the barrier.

Proto-oncogene tyrosine-protein kinase Src (Mus musculus), sequence (P05480 2-535 limits assumed): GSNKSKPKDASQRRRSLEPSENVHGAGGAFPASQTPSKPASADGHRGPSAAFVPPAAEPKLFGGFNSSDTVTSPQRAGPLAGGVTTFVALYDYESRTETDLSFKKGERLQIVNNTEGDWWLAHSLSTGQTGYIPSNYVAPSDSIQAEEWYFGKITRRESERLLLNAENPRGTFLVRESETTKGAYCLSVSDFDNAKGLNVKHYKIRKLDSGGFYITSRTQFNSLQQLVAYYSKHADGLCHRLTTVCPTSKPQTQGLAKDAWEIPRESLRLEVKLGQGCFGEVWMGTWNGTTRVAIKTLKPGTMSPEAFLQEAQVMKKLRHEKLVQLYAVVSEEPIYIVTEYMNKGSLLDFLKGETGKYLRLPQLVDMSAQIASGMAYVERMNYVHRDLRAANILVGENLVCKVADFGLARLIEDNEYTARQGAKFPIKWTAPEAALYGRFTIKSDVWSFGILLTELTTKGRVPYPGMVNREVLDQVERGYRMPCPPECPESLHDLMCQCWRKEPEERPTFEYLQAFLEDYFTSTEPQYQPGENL
Proto-oncogene tyrosine-protein kinase Src (Homo sapiens), sequence (P12931 2-536 limits assumed): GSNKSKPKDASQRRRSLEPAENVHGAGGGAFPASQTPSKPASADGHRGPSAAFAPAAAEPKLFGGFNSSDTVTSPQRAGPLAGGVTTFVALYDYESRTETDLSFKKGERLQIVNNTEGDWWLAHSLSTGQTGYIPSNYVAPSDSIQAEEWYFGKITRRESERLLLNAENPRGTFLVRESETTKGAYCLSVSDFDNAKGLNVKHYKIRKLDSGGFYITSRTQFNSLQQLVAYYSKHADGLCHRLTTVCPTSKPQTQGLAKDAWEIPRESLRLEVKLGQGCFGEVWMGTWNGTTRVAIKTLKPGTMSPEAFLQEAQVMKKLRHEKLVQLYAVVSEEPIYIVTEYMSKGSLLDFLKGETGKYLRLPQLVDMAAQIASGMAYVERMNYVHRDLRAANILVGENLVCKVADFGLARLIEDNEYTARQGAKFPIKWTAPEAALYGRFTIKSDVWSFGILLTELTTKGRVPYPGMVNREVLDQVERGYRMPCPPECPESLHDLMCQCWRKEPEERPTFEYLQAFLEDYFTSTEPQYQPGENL
Tyrosine-protein kinase ABL1 (Homo sapiens), sequence (P00519 whole entry): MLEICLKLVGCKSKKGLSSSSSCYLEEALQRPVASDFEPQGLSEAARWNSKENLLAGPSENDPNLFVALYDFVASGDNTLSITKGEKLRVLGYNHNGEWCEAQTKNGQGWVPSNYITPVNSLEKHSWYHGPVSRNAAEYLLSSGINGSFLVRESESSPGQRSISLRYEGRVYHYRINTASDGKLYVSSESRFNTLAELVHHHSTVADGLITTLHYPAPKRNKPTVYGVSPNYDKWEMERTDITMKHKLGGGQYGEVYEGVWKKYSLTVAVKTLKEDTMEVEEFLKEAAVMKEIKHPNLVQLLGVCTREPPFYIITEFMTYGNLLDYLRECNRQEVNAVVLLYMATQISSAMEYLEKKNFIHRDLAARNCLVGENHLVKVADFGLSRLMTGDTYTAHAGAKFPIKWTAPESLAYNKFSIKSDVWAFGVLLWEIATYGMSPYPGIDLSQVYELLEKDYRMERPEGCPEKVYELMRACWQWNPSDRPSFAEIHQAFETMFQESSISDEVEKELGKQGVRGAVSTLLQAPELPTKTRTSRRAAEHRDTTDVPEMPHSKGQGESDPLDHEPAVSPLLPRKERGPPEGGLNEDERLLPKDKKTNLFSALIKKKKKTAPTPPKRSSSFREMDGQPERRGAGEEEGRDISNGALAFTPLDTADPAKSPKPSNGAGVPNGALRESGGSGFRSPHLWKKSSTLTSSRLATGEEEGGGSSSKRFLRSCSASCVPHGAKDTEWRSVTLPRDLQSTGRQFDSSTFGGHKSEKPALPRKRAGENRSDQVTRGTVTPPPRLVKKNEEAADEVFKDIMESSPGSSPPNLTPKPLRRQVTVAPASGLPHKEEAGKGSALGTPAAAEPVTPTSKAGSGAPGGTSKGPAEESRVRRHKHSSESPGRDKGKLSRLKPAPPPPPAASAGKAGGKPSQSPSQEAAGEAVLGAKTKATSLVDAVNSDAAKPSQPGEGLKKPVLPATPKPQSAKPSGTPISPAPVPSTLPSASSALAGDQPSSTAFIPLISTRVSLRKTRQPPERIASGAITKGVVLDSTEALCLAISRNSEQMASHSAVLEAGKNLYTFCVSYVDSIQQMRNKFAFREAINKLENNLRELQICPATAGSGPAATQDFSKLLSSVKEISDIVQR

For `CCCCN(C(=O)OCCN1CCN(C)CC1)c1nc(SCC)nc2c1cnn2CC(Cl)c1ccccc1` (stereo not given), the values for the 50% inhibitory concentration (IC50) in [1] and in [5] were 1.2 µM and 2.4 µM, respectively. Also, the inhibition result in data set [2] and in data set [7] was “inactive” in each case. Further, the half-life at 500 µM in data set [3] was found to be 0.5 h; in data set [6], 1.05 h; in [8], 2.08 h. The same compound had a half-life at 1000 µM in [4] of 0.467 h. Also, the “Inhibition of c-SRC Y416 phosphorylation (qualitative)” value (“Inhibition … (qualitative)” below) in data set [9] is “Active”.
`CSc1nc(Nc2cccc(Br)c2)c2cnn(CC(C)c3ccccc3)c2n1` (stereo not given): the IC50 in data set [1] is 6.2 µM; in data set [5] it was 5.8 µM. Further, in [10], the R% was determined as 80.4%. Besides, in data set [11], the apparent permeability coefficient (Papp) at 5 h turned out to be 0.01 ×10⁻⁶ cm/s. Besides, in [12], the solubility thermodynamic at 24 h was determined as 0.01 µg/mL (≈ 0.022 µM). The remaining at 1 h, 50 µM in [13] was found to be 95.1%. Further, the “Inhibition … (qualitative)” value in [9] is “Active”.
Take `CSc1nc(N(C(=O)OCCN2CCN(C)CC2)c2cccc(Br)c2)c2cnn(CC(C)c3ccccc3)c2n1` (stereo not given): the IC50 was 2.8 µM in data set [1] and 2.6 µM in data set [5]. Also, in [10], the R% turned out to be 67.3%. Further, the Papp in [11] (pampa, 5 h) amounted to 2.11 ×10⁻⁶ cm/s. The inhibition entry in data set [2] and in data set [7] was “inactive” throughout. Besides, the half-life at 500 µM in data set [3], in data set [6] and in [8] was over 48 h throughout. The remaining at 1 h, 50 µM in [13] was found to be 99.9%. Also, the half-life at 1000 µM in data set [4] came to 3.22 h. Moreover, the “Inhibition … (qualitative)” value in data set [9] is “Active”.
With `CCCCNc1nc(SCC)nc2c1cnn2CC(Cl)c1ccccc1` (stereo not given), the 50% inhibitory concentration (IC50) amounted to 3.5 µM in data set [1] and 6.7 µM in [5]. In addition, the R% in data set [10] came to 44.9%. Moreover, the Papp at 5 h in [11] came to 5.99 ×10⁻⁶ cm/s. Further, the solubility thermodynamic at 24 h in data set [12] worked out at 0.05 µg/mL (≈ 0.128 µM). In data set [13], the remaining at 1 h, 50 µM came to 91.5%. Also, the “Inhibition … (qualitative)” value in [9] is “Active”.
